Test results published in ChEMBL document CHEMBL2163281, “p-(4-Azipentyl)propofol: a potent photoreactive general anesthetic derivative of propofol” (J Med Chem, 2011).
Converted amounts (≈) assume the structure as drawn. The source made the active and inactive calls. No cut-off for these calls is given here.

Key:
Tetronarce californica [1] = assay: Binding affinity to Torpedo californica nACh-delta receptor assessed as photoincorporation at 1.7 uM by SDS-PAGE followed by fluorography analysis in presence of carbamylcholine; details: tested as the 3H-labelled form
How it was run: (§1)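 Torpedo californica electric-organ nACh receptor-rich membranes at 2 mg/mL in Torpedo saline pH 7.0 with 1 mM oxidized glutathione. Membranes were equilibrated 30 min with 1.7 μM [3H]ligand alone or with 100 μM tetracaine, 100 μM phencyclidine, 300 μM propofol and/or 1 mM carbamylcholine. Samples were UV-irradiated at 365 nm on ice for 30 min. Read-out: 8% SDS-PAGE, fluorography (2 weeks) and scintillation counting of gel bands.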

Tetronarce californica [2] = assay: Binding affinity to Torpedo californica nACh-gamma receptor assessed as photoincorporation at 1.7 uM by SDS-PAGE followed by fluorography analysis in presence of carbamylcholine; details: tested as the 3H-labelled form; how it was run: as §1
Tetronarce californica [3] = assay: Binding affinity to Torpedo californica nACh-beta receptor assessed as photoincorporation at 1.7 uM by SDS-PAGE followed by fluorography analysis in presence of carbamylcholine; details: tested as the 3H-labelled form; how it was run: as §1
Tetronarce californica [4] = assay: Binding affinity to Torpedo californica nACh-delta receptor assessed as photoincorporation at 1.7 uM by SDS-PAGE followed by fluorography analysis in presence of propofol; details: tested as the 3H-labelled form; how it was run: as §1
Tetronarce californica [5] = assay: Binding affinity to Torpedo californica nACh-gamma receptor assessed as photoincorporation at 1.7 uM by SDS-PAGE followed by fluorography analysis in presence of propofol; details: tested as the 3H-labelled form; how it was run: as §1
Tetronarce californica [6] = assay: Binding affinity to Torpedo californica nACh-beta receptor assessed as photoincorporation at 1.7 uM by SDS-PAGE followed by fluorography analysis in presence of propofol; details: tested as the 3H-labelled form; how it was run: as §1
Tetronarce californica [7] = assay: Binding affinity to Torpedo californica nACh-delta receptor assessed as photoincorporation at 1.7 uM by SDS-PAGE followed by fluorography analysis in presence of phencyclidine; details: tested as the 3H-labelled form; how it was run: as §1
Tetronarce californica [8] = assay: Binding affinity to Torpedo californica nACh-delta receptor assessed as photoincorporation at 1.7 uM by SDS-PAGE followed by fluorography analysis in presence of tetracaine; details: tested as the 3H-labelled form; how it was run: as §1
Tetronarce californica [9] = assay: Binding affinity to Torpedo californica nACh-beta receptor assessed as photoincorporation at 1.7 uM by SDS-PAGE followed by fluorography analysis in presence of tetracaine; details: tested as the 3H-labelled form; how it was run: as §1
Tetronarce californica [10] = assay: Binding affinity to Torpedo californica nACh-alpha receptor assessed as increase photoincorporation at 1.7 uM by SDS-PAGE followed by fluorography analysis in presence of carbamylcholine and propofol; details: tested as the 3H-labelled form; how it was run: as §1
Tetronarce californica [11] = assay: Binding affinity to Torpedo californica nACh-alpha receptor assessed as decrease photoincorporation at 1.7 uM by SDS-PAGE followed by fluorography analysis in presence of carbamylcholine and phencyclidine; design: scale not given: the % may be the effect or the level left; details: tested as the 3H-labelled form; how it was run: as §1
Tetronarce californica [12] = assay: Binding affinity to Torpedo californica nACh-alpha receptor assessed as photoincorporation at 1.7 uM by SDS-PAGE followed by fluorography analysis in presence of carbamylcholine; details: tested as the 3H-labelled form; how it was run: as §1
Tetronarce californica [13] = assay: Binding affinity to Torpedo californica nACh-gamma receptor assessed as photoincorporation at 1.7 uM by SDS-PAGE followed by fluorography analysis in presence of tetracaine; details: tested as the 3H-labelled form; how it was run: as §1
[14] = Binding affinity to VDAC assessed as photoincorporation at 1.7 uM by SDS-PAGE followed by fluorography analysis; details: tested as the 3H-labelled form; how it was run: as §1
[15] = Binding affinity to Na+/K+ ATPase alpha assessed as photoincorporation at 1.7 uM by SDS-PAGE followed by fluorography analysis; details: tested as the 3H-labelled form; how it was run: as §1
[16] = molecular target: T1, 43 kDa receptor-associated protein of the synapse (Homo sapiens) (UniProt Q13702); assay: Binding affinity to RAPsyn assessed as photoincorporation at 1.7 uM by SDS-PAGE followed by fluorography analysis; details: tested as the 3H-labelled form; how it was run: as §1
T1 sequence (whole entry): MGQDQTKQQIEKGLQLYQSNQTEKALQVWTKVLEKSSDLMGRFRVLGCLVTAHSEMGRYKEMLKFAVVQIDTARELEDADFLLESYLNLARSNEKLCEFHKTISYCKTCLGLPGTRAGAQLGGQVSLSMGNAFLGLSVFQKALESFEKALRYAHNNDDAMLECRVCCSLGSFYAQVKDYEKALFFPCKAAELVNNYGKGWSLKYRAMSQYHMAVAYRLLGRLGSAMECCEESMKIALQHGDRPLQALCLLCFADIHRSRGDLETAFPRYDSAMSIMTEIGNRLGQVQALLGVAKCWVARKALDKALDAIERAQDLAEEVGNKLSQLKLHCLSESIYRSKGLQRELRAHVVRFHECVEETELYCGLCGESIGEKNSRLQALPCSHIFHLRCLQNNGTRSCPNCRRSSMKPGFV

Tetronarce californica [17] = assay: Binding affinity to Torpedo californica nACh-delta receptor assessed as photoincorporation at 1.7 uM by SDS-PAGE followed by fluorography analysis; details: tested as the 3H-labelled form; how it was run: as §1
Tetronarce californica [18] = assay: Binding affinity to Torpedo californica nACh-gamma receptor assessed as photoincorporation at 1.7 uM by SDS-PAGE followed by fluorography analysis; details: tested as the 3H-labelled form; how it was run: as §1
Tetronarce californica [19] = assay: Binding affinity to Torpedo californica nACh-beta receptor assessed as photoincorporation at 1.7 uM by SDS-PAGE followed by fluorography analysis; details: tested as the 3H-labelled form; how it was run: as §1
[20] = Antagonist activity at Torpedo californica nACh receptor expressed in Xenopus oocytes assessed as inhibition of acetylcholine-induced current response; assay type: functional, cell-based; details: Tetronarce californica, Oocyte
How it was run: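 Torpedo nACh receptor cRNA (2α:1β:1γ:1δ, ~25 ng) injected into Xenopus oocytes. Two-electrode clamp at −50 mV in ND96. Currents were evoked by 10 μM ACh (~EC20), then by ACh plus 1–100 μM drug for 15–20 s with ~3 min washes. Currents were normalized to the ACh response and fit to a logistic inhibition equation; 3 oocytes.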

[21] = molecular target: T2, GABA-A receptor; alpha-1/beta-3/gamma-2 (Homo sapiens) (UniProt P14867+P18507+P28472); assay: Increase of [3H]-flunitrazepam binding to alpha1beta3gamma2 GABAA receptor expressed in HEK293S-TetR cells at >30 uM after 1 hr by liquid scintillation counting; assay type: cell-based
How it was run: (§2)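 Membranes from HEK293S-TetR cells expressing α1β3γ2 GABAA receptors (200 μg protein) in 10 mM phosphate pH 7.4, 200 mM KCl, 1 mM EDTA. Incubated with 3 nM [3H]muscimol or 1.5 nM [3H]flunitrazepam plus drug for 1 h at 4°C. Nonspecific binding was set with 1 mM GABA or 1 mM flurazepam. Filtered onto PEI-treated filters, then scintillation-counted; triplicates.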

[22] = molecular target: T2, GABA-A receptor; alpha-1/beta-3/gamma-2 (Homo sapiens); assay: Increase of [3H]-flunitrazepam binding to alpha1beta3gamma2 GABAA receptor expressed in HEK293S-TetR cells up to 400 uM after 1 hr by liquid scintillation counting; assay type: cell-based; how it was run: as §2
[23] = molecular target: T2, GABA-A receptor; alpha-1/beta-3/gamma-2 (Homo sapiens); assay: Increase of [3H]-flunitrazepam binding to alpha1beta3gamma2 GABAA receptor expressed in HEK293S-TetR cells at 0.1 to 40 uM after 1 hr by liquid scintillation counting relative to control; assay type: cell-based; how it was run: as §2
[24] = molecular target: T2, GABA-A receptor; alpha-1/beta-3/gamma-2 (Homo sapiens); assay: Increase of [3H]muscimol binding to alpha1beta3gamma2 GABAA receptor expressed in HEK293S-TetR cells after 1 hr by liquid scintillation counting relative to control; assay type: cell-based; how it was run: as §2
[25] = molecular target: T3, GABA-A receptor; agonist GABA site (Homo sapiens) (UniProt P14867+P47870+P28472+P48169+P34903+P18505+P47869+P31644+Q16445); assay: Agonist activity at human alpha1beta2gamma2L GABAA receptor expressed in Xenopus oocytes assessed as potentiation of channel current response by two-electrode voltage clamp electrophysiology assay relative to control; assay type: functional, cell-based; details: Oocyte
[26] = molecular target: T3, GABA-A receptor; agonist GABA site (Homo sapiens); assay: Agonist activity at human alpha1beta2gamma2L GABAA receptor expressed in Xenopus oocytes assessed as potentiation of GABA-induced current response at 6 uM by two-electrode voltage clamp electrophysiology assay relative to control; assay type: functional, cell-based; details: Oocyte
[27] = molecular target: GABA-A receptor; agonist GABA site; assay: Agonist activity at human alpha1beta2gamma2L GABAA receptor expressed in Xenopus oocytes assessed as potentiation of channel current response by two-electrode voltage clamp electrophysiology assay; assay type: functional, cell-based; details: oocyte
[28] = molecular target: T3, GABA-A receptor; agonist GABA site (Homo sapiens); assay: Agonist activity at human alpha1beta2gamma2L GABAA receptor expressed in Xenopus oocytes assessed as potentiation of GABA-induced current response at 100 uM by two-electrode voltage clamp electrophysiology assay relative to control; assay type: functional, cell-based; details: Oocyte
[29] = molecular target: GABA-A receptor; agonist GABA site; assay: Agonist activity at human alpha1beta2gamma2L GABAA receptor expressed in Xenopus oocytes assessed as potentiation of GABA-induced current response by two-electrode voltage clamp electrophysiology assay; assay type: functional, cell-based; details: oocyte
Xenopus laevis = assay: Anesthetic activity in Xenopus laevis tadpoles assessed as loss of righting reflexes; assay type: functional, organism-based; details: Tadpole
How it was run: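 Xenopus tadpoles in groups of 5 were held in 2.5 mM Tris HCl pH 7.4 under low light at seven concentrations from 1.0 to 20 μM, with ethanol ≤5 mM. Each animal was flipped every 10 min until a stable response, usually at 40 min. LoRR meant failure to right within 5 s. Only animals that recovered overnight were analysed. Quantal scores were fit to a logistic equation.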

[30] = Chemical stability of the compound in 0.01 M Tris-HCl buffer at pH 7.4 at 4 degC after 2.5 days; assay type: physicochemical; details: pH 7.4, 60 h
How it was run: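 Held near saturation in buffer at 4°C for at least 2.5 days, then analysed by reverse-phase HPLC.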

[31] = Aqueous solubility of the compound in 0.01 M Tris-HCl buffer at pH 7.4; assay type: physicochemical
Tetronarce californica [32] = assay: Binding affinity to Torpedo californica nACh-beta receptor assessed as photoincorporation at 1.7 uM by SDS-PAGE followed by fluorography analysis in presence of phencyclidine; details: tested as the 3H-labelled form; how it was run: as §1
Tetronarce californica [33] = assay: Binding affinity to Torpedo californica nACh-gamma receptor assessed as photoincorporation at 1.7 uM by SDS-PAGE followed by fluorography analysis in presence of phencyclidine; details: tested as the 3H-labelled form; how it was run: as §1
[34] = Aqueous solubility of the compound in water

CC(C)c1cc(CCCC2(C)N=N2)cc(C(C)C)c1O
Activity (Tetronarce californica [1]): < 20%
Activity (Tetronarce californica [2]): < 20%
Activity (Tetronarce californica [3]): < 20%
Activity (Tetronarce californica [4]): < 20%
Activity (Tetronarce californica [5]): < 20%
Activity (Tetronarce californica [6]): < 20%
Activity (Tetronarce californica [7]): < 20%
Activity (Tetronarce californica [8]): < 20%
Activity (Tetronarce californica [9]): < 20%
Activity (Tetronarce californica [10]): 20%
Activity (Tetronarce californica [11]): 20%
Activity (Tetronarce californica [12]): 100%
Activity (Tetronarce californica [13]): < 20%
Activity [14]: Active
Activity [15]: Active
Activity [16]: Active
Activity (Tetronarce californica [17]): Active
Activity (Tetronarce californica [18]): Active
Activity (Tetronarce californica [19]): Active
IC50 [20]: 4 µM
Activity [21]: Active
Activity [22]: inactive
fold change (FC) [23]: 1.6
fold change (FC) [24]: 1.6
Activity [25]: 10%
fold change (FC) [26]: 9
EC50 [27]: 15 µM
fold change (FC) [28]: 20
EC50 [29]: 4.5 µM
EC50 (Xenopus laevis): 3.2 µM
Stability [30]: Stable
solubility [31]: 73 µM (≈ 20 µg/mL)
Activity (Tetronarce californica [32]): < 20%
Activity (Tetronarce californica [33]): < 20%

CC(C)c1cccc(C(C)C)c1O [PROPOFOL]
IC50 [20]: 7.3 µM
Activity [21]: inactive
Activity [22]: inactive
fold change (FC) [23]: 2
fold change (FC) [24]: 2.4
Activity [25]: 45%
EC50 [27]: 50 µM
EC50 [29]: 5.2 µM
EC50 (Xenopus laevis): 2.2 µM
solubility [34]: 1000 µM (≈ 178 µg/mL)
